Screening data deposited in PubChem by The Scripps Research Institute Molecular Screening Center.
PLCg1 inh: blocks human PLC-gamma1 enzyme activity. P19174. purified PLC-gamma1, fluorogenic substrate, fluorescence. inhibition, % at 12.2 µM. actives 0.84% (n = 370,000); in the data active means inhibition above about 9.5%
ADAM10 inh: inhibits human ADAM10; O14672; recombinant ADAM10, EDANS/DABCYL FRET peptide cleavage, 3 h; AID 720582; actives 0.62% (n = 370,000); inhibition, % at 7 µM;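 active means inhibition above a per-campaign cutoff equal to the mean of compounds falling between control-based bounds plus 3 SD, cut at about 20% in these data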;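 further: 0% = DMSO wells while the 100% control is not disclosed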
PLCb3 inh: PLC-beta3 (human) inhibition, primary screen; actives 0.18% (n = 370,000); inhibition, % at 12.2 µM; Purified PLC-beta3, fluorogenic substrate, fluorescence; Q01970; AID 720704; in the data active means inhibition above about 11%;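 further: 0% = median of compound wells on plate and 100% = full blocker control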
ADAM17 inh: inhibitors of human ADAM17; recombinant ADAM17, EDANS/DABCYL FRET peptide cleavage; inhibition, % at 6.95 µM; AID 720648; actives 0.83% (n = 370,000);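 active means inhibition above the mean of compounds lying between control limits plus 3 SD, set per campaign, cut at about 8.5% in these data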;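 further: 0% = DMSO-only wells as the low control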
Target sequence (P78536 215-824 limits assumed): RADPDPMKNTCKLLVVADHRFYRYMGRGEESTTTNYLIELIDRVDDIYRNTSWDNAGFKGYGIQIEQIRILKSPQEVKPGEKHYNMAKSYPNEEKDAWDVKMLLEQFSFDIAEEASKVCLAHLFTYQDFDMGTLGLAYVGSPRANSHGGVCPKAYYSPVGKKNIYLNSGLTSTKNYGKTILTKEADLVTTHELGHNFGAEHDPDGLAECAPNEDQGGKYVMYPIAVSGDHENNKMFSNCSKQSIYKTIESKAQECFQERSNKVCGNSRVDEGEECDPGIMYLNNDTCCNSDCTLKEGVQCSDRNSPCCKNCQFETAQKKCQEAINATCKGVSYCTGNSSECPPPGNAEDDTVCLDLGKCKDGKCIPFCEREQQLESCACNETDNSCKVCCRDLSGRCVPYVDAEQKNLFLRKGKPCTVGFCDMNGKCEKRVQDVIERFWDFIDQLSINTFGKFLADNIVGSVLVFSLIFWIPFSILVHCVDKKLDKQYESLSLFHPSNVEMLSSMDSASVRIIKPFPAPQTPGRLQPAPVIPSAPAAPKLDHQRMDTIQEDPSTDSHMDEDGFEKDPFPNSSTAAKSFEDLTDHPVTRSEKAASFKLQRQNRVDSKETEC
Tb MetRS inh: Trypanosoma brucei MetRS inhibition; purified T. brucei MetRS, ATP depletion, Kinase-Glo luminescence; inhibition, % at 11.9 µM; actives 0.4% (n = 360,000);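 active means inhibition above a per-plate cutoff of the control wells' mean inhibition plus 3 SD, cut at about 5.5% in these data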;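 further: 0% = DMSO wells median and 100% = median of wells with control inhibitor compound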
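Test system – parasite MetRS enzyme · Reagent – substrates ATP, L-methionine and bulk Escherichia coli tRNA · Doses – 11.9 µM compound single dose, 0.9% DMSO · Times – 15 min enzyme-compound preincubation, 2 h reaction, 10 min detection, 25 °C · Signal – Kinase-Glo luminescence, ATP depletion format · Controls – DMSO-only wells as low control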
Tb MetRS conf: Trypanosoma brucei MetRS inhibition confirmed; AID 624412; shares compounds with Tb MetRS inh; inhibition, % at 11.9 µM; actives 93% (n = 1,400); T. brucei MetRS enzyme, luminescence (ATP depletion); in the data active means inhibition above about 7%
Jurkat cytotox: kills Jurkat cells in T. brucei MetRS counterscreen | shares compounds with Tb MetRS inh | Jurkat cells viability, ATP luminescence | inhibition, % at 8.3 µM | actives 12% (n = 1,400) | AID 624413; in the data active means inhibition above about 15%;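 further: 0% = vehicle and 100% = reference inhibitor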
TbMetRS FP orth: orthogonal test for Trypanosoma brucei MetRS inhibitors. AID 651607. shares compounds with Tb MetRS inh. inhibition, % at 11.9 µM. purified T. brucei MetRS, fluorescence polarization. actives 44% (n = 1,400); in the data active means inhibition above about 17%;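 further: 0% = vehicle wells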
Active calls of the source: *; i = inactive; . = no result shown. Compounds with a hit are over-represented: about 2.3% of the library has one in this group of screens.

SMILES | PLCg1 inh | ADAM10 inh | PLCb3 inh | ADAM17 inh | Tb MetRS inh | Tb MetRS conf | Jurkat cytotox | TbMetRS FP orth
COc1ccc(-c2cc(C(=O)NN=Cc3ccccc3[N+](=O)[O-])[nH]n2)cc1 | -1.7 | -7.2 | 0.8 | -0.8 | . | . | . | .
COc1cc(/C=C/C(=O)O)cc(S(=O)(=O)NC2CC2)c1OC | -2.0 | -10.8 | -5.3 | -1.9 | 0.4 | . | . | .
CCCNC(=O)C[C@H]1CC[C@H]2[C@@H](COc3ccc(NC(=O)Nc4ccccc4)cc3C(=O)N2C)O1 | 5.0 | -2.0 | 4.1 | -0.5 | . | . | . | .
c1ccc(COC2COC3C(OCc4ccccc4)COC23)cc1 (configuration not stated) | -0.4 | -7.0 | -0.8 | -6.2 | -0.3 | . | . | .
Cc1noc(C)c1COc1ccccc1C(=O)N(C)CC(=O)Nc1ccc(F)c(F)c1F | 0.9 | -2.0 | 1.3 | -0.2 | -0.2 | . | . | .
O=C(Nc1ccccc1OC(F)F)c1ccc(-n2cncn2)c([N+](=O)[O-])c1 | 1.3 | 3.0 | -1.4 | -0.1 | 18.8* | 51.7* | -10.1 | 21.8*
COc1ccc(S(=O)(=O)NC(=O)C2(C)CCN2C(=O)C2CC2)cc1 (configuration not stated) | 1.7 | 0.5 | 2.2 | -2.5 | 10.5* | 5.8* | -3.8 | -5.1
COCCN1C(=O)CCC1(C)C(=O)NC1CCCCC1 (configuration not stated) | -1.5 | -11.4 | 2.8 | -0.1 | -0.1 | . | . | .
Nc1c(C(=O)NCc2ccco2)c2nc3ccccc3nc2n1CCc1ccc(F)cc1 | i | i | i | -418.5 | 8.4* | 11.3* | 14.4 | 9.8
CCC(=O)c1ccc(OCc2ccccc2)c(OC)c1 | 1.2 | -11.1 | 1.3 | -3.6 | 0.0 | . | . | .
c1ccc2[nH]c(CSc3nc4ccccc4s3)nc2c1 | -31.6 | -49.4 | -45.4 | -13.6 | 8.1* | 19.7* | 7.5 | 5.5
O=C1OCCN1C(=O)[C@H]1[C@H](c2ccccc2)C(c2ccc(F)cc2)=NN1c1ccc(Br)cc1 | -29.8 | -65.1 | -48.5 | -23.0 | -2.1 | . | . | .
CCOC(=O)c1ccc(NC(=O)c2ccc(NC(=O)c3ccccc3)cc2)cc1 | -2.1 | -7.8 | -19.5 | -5.4 | -0.7 | . | . | .
OC1(c2cccc(C(F)(F)F)c2)CCN(c2ncnc3c2[nH]c2ccccc23)CC1 | -23.2 | -53.7 | -31.0 | -11.7 | 6.1* | 14.3* | 15.6* | 8.6
CC(=O)Nc1c2c(nn1-c1ccccc1C)CSC2 | -2.5 | -10.9 | -6.7 | 0.8 | -0.2 | . | . | .
O=C(Nc1ccc(F)c(Cl)c1)C1CC(=O)n2c(nc3ccccc32)N1 (configuration not stated) | 0.1 | -19.6 | -2.6 | -4.1 | 74.4* | 89.5* | 7.2 | 76.2*
Cc1[nH]c(C)c(S(=O)(=O)Nc2cccc(Cl)c2C)c1C(=O)N1CCCCC1 | 0.8 | 3.3 | -4.2 | 0.3 | 24.4* | 41.1* | 0.9 | 19.8*
Cc1ccccc1NC(=O)N(CCc1nc2ccccc2[nH]1)Cc1ccccc1 | -1.0 | -0.2 | -0.3 | -0.8 | 7.0* | 13.8* | 13.5 | 4.1
O=C(c1ccccc1)c1ccc(-n2cnnc2)c([N+](=O)[O-])c1 | -1.5 | -6.5 | 1.4 | -1.9 | 24.1* | 44.3* | 1.3 | 25.9*
COc1ccc(N2C(=O)CSC23C(=O)N2CCCc4cccc3c42)cc1 (configuration not stated) | 2.6 | -0.2 | -0.9 | -2.9 | -0.9 | . | . | .
C[C@H](CO)N1C[C@H](C)[C@H](CN(C)C(=O)c2ccccc2)OCc2ccccc2-c2c(n(C)c3ccccc23)C1=O | 2.7 | 6.0 | 0.7 | -0.4 | -0.7 | . | . | .
O=C(CSc1ncc(-c2ccccc2)[nH]1)Nc1cccc(O)c1 | 0.7 | 6.9 | 2.9 | -0.1 | 5.6* | 13.4* | 7.8 | 4.7
C[C@@H]1CN([C@H](C)CO)C(=O)Cc2cc(NC(=O)CCC(F)(F)F)ccc2O[C@@H]1CN(C)C(=O)Nc1ccccc1 | 2.2 | 7.5 | 2.2 | 1.1 | 0.3 | . | . | .
Cc1cccc(CC(Cc2nc3ccccc3[nH]2)c2nc3ccccc3[nH]2)c1 (configuration not stated) | -1.6 | 8.1 | 2.4 | 1.4 | 8.4* | 21.5* | 9.8 | 9.3
Cc1nn2cnnc2c(C)c1Cc1ccc(Cl)cc1 | -1.7 | -6.7 | -3.8 | -4.0 | -1.2 | . | . | .
SMILES | PLCg1 inh | ADAM10 inh | PLCb3 inh | ADAM17 inh | Tb MetRS inh | Tb MetRS conf | Jurkat cytotox | TbMetRS FP orth
Cc1noc(C)c1COC(=O)CCCOc1ccc(Cl)cc1Cl | 0.2 | -0.9 | 0.5 | 1.4 | 7.0* | 18.6* | -2.0 | 14.7
Nc1nnc(CC(=O)N/N=C/c2ccc(-c3ccc(F)cc3)o2)s1 | -21.7 | -28.3 | -37.1 | -11.9 | 6.4* | 2.1 | 6.0 | 1.3
Cc1c(-c2ccc(Br)cc2)nc2ccccn12 | -11.2 | -98.7 | -9.5 | -30.8 | 11.8* | 22.6* | 0.0 | 12.8
COc1cc2nc(Nc3cccc(F)c3)nc(N)c2cc1OC | -32.8 | -25.1 | -45.9 | -17.5 | 9.1* | 29.4* | 11.6 | 25.0*
O=Cc1cc([N+](=O)[O-])ccc1N1CCN(Cc2ccc3c(c2)OCO3)CC1 | -0.8 | 9.8 | -8.4 | 2.6 | 8.1* | 18.0* | 1.0 | 8.4
O=C(CNC(=O)c1sc2ccccc2c1Cl)NC1CC1 | -2.5 | 4.9 | -4.7 | -0.5 | -0.7 | . | . | .
Cc1ccc2[nH]c3c(NCCN4CCOCC4)ncnc3c2c1 | -28.3 | -49.6 | -52.5 | -19.2 | 11.1* | 22.3* | 4.0 | 8.3
NS(=O)(=O)c1ccc(CCNC(=O)C(=O)c2c[nH]c3ccccc23)cc1 | -0.1 | -1.0 | -2.4 | -2.5 | 11.6* | 25.6* | -5.3 | 9.8
O=C(O)CC(c1ccccc1)n1cccc1 (configuration not stated) | -2.5 | -7.8 | -1.4 | -7.2 | -0.1 | . | . | .
Cc1ccc(NC(=O)CCNS(=O)(=O)c2ccc(Br)s2)cc1 | 2.1 | 8.2 | -7.5 | -1.2 | 17.7* | 39.8* | -0.6 | 23.8*
CN(C)S(=O)(=O)N1CCC(Oc2cccc(C(=O)NC3CCCCC3)c2)CC1 | 0.2 | -9.0 | -5.4 | -3.7 | -0.1 | . | . | .
CN(CC(=O)Nc1cccc(F)c1)C(=O)c1cc(S(=O)(=O)N(C)C)ccc1N1CCCC1 | -5.8 | -6.1 | -11.8 | -1.6 | 10.0* | 27.5* | 2.5 | 9.9
O=C(Nc1ccc(C(=O)N2CCCCC2)cc1)[C@H]1O[C@@H](n2ccc(=O)[nH]c2=O)[C@H](O)[C@@H]1O | 3.2 | -10.4 | 0.7 | 3.5 | -0.9 | . | . | .
C[C@H](CO)N1C[C@H](C)[C@@H](CN(C)S(=O)(=O)c2ccccc2)Oc2c(NC(=O)Nc3ccc4c(c3)OCO4)cccc2C1=O | 2.0 | 3.6 | 3.4 | 0.7 | 0.9 | . | . | .
Nc1cc(Cl)nc(N/N=C/c2ccccc2[N+](=O)[O-])n1 | 2.4 | -5.4 | 1.6 | -5.5 | 0.0 | . | . | .
O=C(NCCc1ccc(Cl)cc1)Nc1ccc(Cl)cc1 | 1.3 | -0.8 | -5.3 | -2.9 | 71.3* | 68.8* | 4.0 | 54.5*
CC(C)c1ccc(NC(=O)C2Cc3c(-c4ccccc4Oc4ccccc4)ccnc3O2)cc1 (configuration not stated) | 1.3 | 10.7 | -3.6 | 1.3 | 0.0 | . | . | .
